Test results as given in ChEMBL document CHEMBL1128448, “Synthesis and antifungal activity of new azole derivatives containing an N-acylmorpholine ring” (1995).
Converted amounts (≈) assume the structure as drawn.

Experiments:
Candida albicans [1] = assay: Evaluation of In vitro antifungal activity against Candida albicans ATCC 10231 by broth macro dilution method; assay type: functional
Outline: (§1)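 Yeast MIC and MFC by broth macrodilution per NCCLS M27-P in RPMI-1640 buffered with 0.165 M MOPS. Fluconazole in sterile water, other drugs in DMSO. C. parapsilosis ATCC 22019 is the reference strain in each run. MIC is the lowest concentration with turbidity ≤ the 80% inhibition standard. For MFC, 0.04 mL from clear tubes is plated on Sabouraud agar; MFC is the lowest concentration giving ≤1 colony.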

Kluyveromyces marxianus [2] = assay: Evaluation of In vitro antifungal activity against yeasts by broth macro dilution method; assay type: functional; outline: as §1
Candida parapsilosis [3] = assay: Evaluation of In vitro antifungal activity against Candida parapsilosis C74 by broth macro dilution method; assay type: functional; conditions: Lodderomyces parapsilosis; outline: as §1
Trichophyton benhamiae = assay: In vitro evaluation of minimum inhibitory concentration against Trichophyton mentagrophytes 23; assay type: functional, Arthroderma benhamiae; conditions: Trichophyton benhamiae; read-out: MIC
Outline: (§2)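 Stocks are 800 μg/mL in 50% ethanol. Each plate gets 10 μL of inoculum at 10^5 cfu/mL. Incubation at 25 °C, 48 h for yeasts and 120 h for dermatophytes and molds. Organisms are ATCC strains or clinical isolates.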

Candida parapsilosis [4] = assay: Evaluation of In vitro antifungal activity against Candida parapsilosis ATCC 22019 by broth macro dilution method; assay type: functional; conditions: Lodderomyces parapsilosis; outline: as §1
Mus sp. [5] = assay: In vivo evaluation of % survival rate after peroral administration on 3rd day at dose 1 mg/kg; assay type: functional; conditions: Mus sp., po
Candida albicans [6] = assay: Evaluation of In vitro antifungal activity against Candida albicans C56 by broth macro dilution method; assay type: functional; outline: as §1
Cryptococcus neoformans = assay: Evaluation of In vitro antifungal activity against Cryptococcus neoformans 87 by broth macro dilution method; assay type: functional; outline: as §1
Trichophyton rubrum = assay: In vitro evaluation of minimum inhibitory concentration against Trichophyton rubrum 90; assay type: functional; conditions: Trichophyton rubrum; read-out: MIC; outline: as §2
Mus sp. [7] = assay: In vivo evaluation of % survival rate after peroral administration on 5th day at dose 1 mg/kg; assay type: functional; conditions: Mus sp., po
Candida albicans [8] = assay: Evaluation of […] antifungal activity against Candida albicans 60 by broth macro dilution method; assay type: functional; outline: as §1
Mus sp. [9] = assay: In vivo evaluation of % survival rate after peroral administration on 3rd day at dose 0.5 mg/kg; assay type: functional; conditions: route oral
Candida albicans [10] = assay: Evaluation of In vitro antifungal activity against Candida albicans 406 by broth macro dilution method; assay type: functional; outline: as §1
Candida albicans [11] = assay: Evaluation of In vitro antifungal activity against Candida albicans 60 by broth macro dilution method
Mus musculus = assay: In vivo evaluation of % survival rate after peroral administration on 7th day at dose 0.5 mg/kg; assay type: functional; conditions: Mus musculus, po
Candida albicans [12] = assay: Evaluation of In vitro antifungal activity against Candida albicans 31 by broth macro dilution method; assay type: functional; outline: as §1
Candida parapsilosis [13] = assay: Evaluation of In vitro antifungal activity against Candida parapsilosis 2.07 by broth macro dilution method; assay type: functional; conditions: Lodderomyces parapsilosis; outline: as §1
Aspergillus flavus = assay: In vitro evaluation of minimum inhibitory concentration against Aspergillus flavus 19; assay type: functional; conditions: Aspergillus flavus; read-out: MIC; outline: as §2
[14] = test system: Meyerozyma guilliermondii; assay: Evaluation of In vitro antifungal activity against Candida guilliermondii 26 by broth macro dilution method; assay type: functional; outline: as §1
Mus sp. [15] = assay: In vivo evaluation of % survival rate after peroral administration on 7th day at dose 1 mg/kg; assay type: functional; conditions: route oral, 1 mg/kg
Pichia kudriavzevii [16] = assay: In vitro evaluation of minimum inhibitory concentration against Candida krusei 70; assay type: functional; conditions: Pichia kudriavzevii; read-out: MIC; outline: as §2
Mus sp. [17] = assay: In vivo evaluation of % survival rate after peroral administration on 9th day at dose 0.5 mg/kg; assay type: functional; conditions: Mus sp., po
Microsporum canis = assay: In vitro evaluation of minimum inhibitory concentration against Microsporum canis 47; assay type: functional; conditions: Microsporum canis; read-out: MIC; outline: as §2
Candida albicans [18] = assay: Evaluation of In vitro antifungal activity against Candida albicans C52 by broth macro dilution method; assay type: functional; outline: as §1
Candida parapsilosis [19] = assay: In vitro evaluation of minimum inhibitory concentration against Candida parapsilosis 61; assay type: functional; conditions: Lodderomyces parapsilosis; read-out: MIC; outline: as §2
Candida albicans [20] = assay: Evaluation of In vitro antifungal activity against Candida albicans 76 by broth macro dilution method; assay type: functional; outline: as §1
Candida albicans [21] = assay: In vitro evaluation of minimum inhibitory concentration against Candida albicans 76; assay type: functional; outline: as §2
Candida tropicalis [22] = assay: Evaluation of In vitro antifungal activity against Candida tropicalis 2.11 by broth macro dilution method; assay type: functional; outline: as §1
Candida parapsilosis [23] = assay: Evaluation of In vitro antifungal activity against Candida parapsilosis ATCC 141095 by broth macro dilution method; assay type: functional; conditions: Lodderomyces parapsilosis; outline: as §1
Nannizzia gypsea = assay: In vitro evaluation of minimum inhibitory concentration against Microsporum gypseum 22; assay type: functional; conditions: Nannizzia gypsea; read-out: MIC; outline: as §2
Mus sp. [24] = assay: In vivo evaluation of % survival rate after peroral administration on 5th day at dose 0.5 mg/kg; assay type: functional; conditions: route oral
Nakaseomyces glabratus = assay: Evaluation of In vitro antifungal activity against Torulopsis glabrata 78 by broth macro dilution method; assay type: functional; outline: as §1
Candida parapsilosis [25] = assay: Evaluation of In vitro antifungal activity against Candida parapsilosis C292 by broth macro dilution method; assay type: functional; conditions: Lodderomyces parapsilosis; outline: as §1
Pichia kudriavzevii [26] = assay: Evaluation of In vitro antifungal activity against Candida krusei C64 by broth macro dilution method; assay type: functional; outline: as §1
Pichia kudriavzevii [27] = assay: Evaluation of In vitro antifungal activity against Candida krusei 70 by broth macro dilution method; assay type: functional; outline: as §1
Candida tropicalis [28] = assay: Evaluation of In vitro antifungal activity against Candida tropicalis 50 by broth macro dilution method; assay type: functional; outline: as §1
Mus sp. [29] = assay: In vivo evaluation of % survival rate after peroral administration on 9th day at dose 1 mg/kg; assay type: functional; conditions: route oral, 1 mg/kg
Kluyveromyces marxianus [30] = assay: Evaluation of In vitro antifungal activity against Candida pseudotropicalis ATCC 28838 by broth macro dilution method; assay type: functional; outline: as §1
Aspergillus fumigatus = assay: In vitro evaluation of minimum inhibitory concentration against Aspergillus fumigatus 33; assay type: functional; conditions: Aspergillus fumigatus; read-out: MIC; outline: as §2
Rattus norvegicus = assay: In vivo evaluation of antifungal activity against vaginal candidosis in rat at dose 0.25 mg/kg on 15th day; assay type: functional
Outline: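 Groups of 10 female Wistar rats given estradiol 25 mg/kg sc on day -5, infected intravaginally with C. albicans by sterile swab on day 0; infection confirmed on day 3 by swab culture (TSB, then Sabouraud agar). Oral dosing once daily on days 3, 4, 5; vehicle controls. Vaginal swabs cultured on days 10 and 15; read-out % cured (culture-negative).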

Aspergillus niger = assay: In vitro evaluation of minimum inhibitory concentration against Aspergillus niger 18; assay type: functional; conditions: Aspergillus niger; read-out: MIC; outline: as §2
[31] = test system: Meyerozyma guilliermondii; assay: In vitro evaluation of minimum inhibitory concentration against Candida guilliermondii 26; assay type: functional; conditions: Meyerozyma guilliermondii; read-out: MIC; outline: as §2

SMILES: C[C@H]1N(C(=O)c2ccc(C(F)(F)F)cc2)C[C@H](O)O[C@@]1(Cn1cncn1)c1ccc(F)cc1F (stereo in doubt; (-)-39a)
- MFC (Candida albicans [1]): > 64 µg/mL
- MIC (Candida albicans [1]): 0.5 µg/mL (≈ 1.04 µM)
- MIC (Kluyveromyces marxianus [2]): 0.5 µg/mL (≈ 1.04 µM)
- MFC (Candida parapsilosis [3]): 32 µg/mL (≈ 66.3 µM)
- MIC (Candida parapsilosis [3]): 2 µg/mL (≈ 4.15 µM)
- MIC (Trichophyton benhamiae): > 80 µg/mL
- MFC (Candida parapsilosis [4]): 32 µg/mL (≈ 66.3 µM)
- MIC (Candida parapsilosis [4]): 16 µg/mL (≈ 33.2 µM)
- survival at 1 mg/kg (Mus sp. [5]): 100%
- MFC (Candida albicans [6]): > 64 µg/mL
- MIC (Candida albicans [6]): 1 µg/mL (≈ 2.07 µM)
- MFC (Cryptococcus neoformans): > 64 µg/mL
- MIC (Cryptococcus neoformans): 4 µg/mL (≈ 8.29 µM)
- MIC (Trichophyton rubrum): 40 µg/mL (≈ 82.9 µM)
- survival at 1 mg/kg (Mus sp. [7]): 100%
- MIC (Candida albicans [8]): 1 µg/mL (≈ 2.07 µM)
- survival at 0.5 mg/kg (Mus sp. [9]): 100%
- MFC (Candida albicans [10]): > 64 µg/mL
- MIC (Candida albicans [10]): 1 µg/mL (≈ 2.07 µM)
- MFC (Candida albicans [11]): > 64 µg/mL
- survival at 0.5 mg/kg (Mus musculus): 80%
- MFC (Candida albicans [12]): > 64 µg/mL
- MIC (Candida albicans [12]): 0.5 µg/mL (≈ 1.04 µM)
- MFC (Candida parapsilosis [13]): > 64 µg/mL
- MIC (Candida parapsilosis [13]): 4 µg/mL (≈ 8.29 µM)
- MIC (Aspergillus flavus): > 80 µg/mL
- MFC [14]: > 64 µg/mL
- MIC [14]: 32 µg/mL (≈ 66.3 µM)
- Survival (Mus sp. [15]): 100%
- MIC (Pichia kudriavzevii [16]): > 80 µg/mL
- survival at 0.5 mg/kg (Mus sp. [17]): 40%
- MIC (Microsporum canis): 40 µg/mL (≈ 82.9 µM)
- MFC (Candida albicans [18]): > 64 µg/mL
- MIC (Candida albicans [18]): 0.5 µg/mL (≈ 1.04 µM)
- MIC (Candida parapsilosis [19]): 40 µg/mL (≈ 82.9 µM)
- MFC (Candida albicans [20]): > 64 µg/mL
- MIC (Candida albicans [20]): 1 µg/mL (≈ 2.07 µM)
- MIC (Candida albicans [21]): 10 µg/mL (≈ 20.7 µM)
- MFC (Candida tropicalis [22]): > 64 µg/mL
- MIC (Candida tropicalis [22]): 64 µg/mL (≈ 133 µM)
- MFC (Candida parapsilosis [23]): > 64 µg/mL
- MIC (Candida parapsilosis [23]): > 64 µg/mL
- MIC (Nannizzia gypsea): 80 µg/mL (≈ 166 µM)
- survival at 0.5 mg/kg (Mus sp. [24]): 100%
- MFC (Nakaseomyces glabratus): > 64 µg/mL
- MIC (Nakaseomyces glabratus): > 64 µg/mL
- MFC (Candida parapsilosis [25]): > 64 µg/mL
- MIC (Candida parapsilosis [25]): 8 µg/mL (≈ 16.6 µM)
- MFC (Pichia kudriavzevii [26]): > 64 µg/mL
- MIC (Pichia kudriavzevii [26]): > 64 µg/mL
- MFC (Pichia kudriavzevii [27]): > 64 µg/mL
- MIC (Pichia kudriavzevii [27]): > 64 µg/mL
- MFC (Candida tropicalis [28]): > 64 µg/mL
- MIC (Candida tropicalis [28]): > 64 µg/mL
- Survival (Mus sp. [29]): 100%
- MFC (Kluyveromyces marxianus [30]): 64 µg/mL (≈ 133 µM)
- MIC (Aspergillus fumigatus): 80 µg/mL (≈ 166 µM)
- Cure rate (Rattus norvegicus): 100%
- MIC (Aspergillus niger): > 80 µg/mL
- MIC [31]: 80 µg/mL (≈ 166 µM)
